Measured values taken from ChEMBL document CHEMBL1122744, “2-Chloroethyl (methylsulfonyl)methanesulfonate and related (methylsulfonyl)methanesulfonates. Antineoplastic activity in vivo” (J Med Chem, 1984).

Key:
Mus musculus [1] = assay: Change in weight by day 5, obtained by subtracting treated groups of animals minus control groups of animals at dose 50 mg/kg in exp6; assay type: functional
Summary of the method: (§1)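 Mice were inoculated ip with 10^6 P388 leukemia cells on day 0 and weighed 19–22 g that day. Compound was given ip once daily on days 1–5, within about 5 min of preparing the solution or suspension, to groups of six (occasionally five). Thirty inoculated untreated mice served as controls. The value is the average weight change of treated mice minus that of controls on day 5.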

Mus musculus [2] = assay: Change in weight by day 5, obtained by subtracting treated groups of animals minus control groups of animals at dose 75 mg/kg in exp2.; assay type: functional; summary of the method: as §1
Mus musculus [3] = assay: Change in weight by day 5, obtained by subtracting treated groups of animals minus control groups of animals at dose 100 mg/kg in exp2.; assay type: functional; summary of the method: as §1
Mus musculus [4] = assay: Change in weight by day 5, obtained by subtracting treated groups of animals minus control groups of animals at dose 100 mg/kg in exp8; assay type: functional; summary of the method: as §1
Mus musculus [5] = assay: Change in weight by day 5, obtained by subtracting treated groups of animals minus control groups of animals at dose 33 mg/kg in exp5; assay type: functional; summary of the method: as §1
Mus musculus [6] = assay: Change in weight by day 5, obtained by subtracting treated groups of animals minus control groups of animals at dose 50 mg/kg in exp2.; assay type: functional; summary of the method: as §1
Mus musculus [7] = assay: Change in weight by day 5, obtained by subtracting treated groups of animals minus control groups of animals at dose 22 mg/kg in exp7; assay type: functional; summary of the method: as §1
Mus musculus [8] = assay: Change in weight by day 5, obtained by subtracting treated groups of animals minus control groups of animals at dose 50 mg/kg in exp1.; assay type: functional; summary of the method: as §1
Mus musculus [9] = assay: Median survival time of the treated control groups, in which there are no 30-day survivors at dose 15 mg/kg in exp3; assay type: functional
Mus musculus [10] = assay: Median survival time of the treated control groups, in which there are no 30-day survivors at dose 22 mg/kg in exp5; assay type: functional
Mus musculus [11] = assay: Median survival time of the treated control groups, in which there are no 30-day survivors at dose 22 mg/kg in exp6; assay type: functional
Mus musculus [12] = assay: Median survival time of the treated control groups, in which there are no 30-day survivors at dose 100 mg/kg in exp1; assay type: functional
Mus musculus [13] = assay: Mortality by day 5 expressed as number of mice died to the total treated at dose 50 mg/kg in exp8; 0/6; assay type: ADME, organism-based; parameters: dose 50 mg/kg; details: in vivo
Mus musculus [14] = assay: Mortality by day 5 expressed as number of mice died to the total treated at dose 15 mg/kg in exp4; 0/6; assay type: ADME, organism-based; parameters: dose 15 mg/kg; details: in vivo
Mus musculus [15] = assay: Mortality by day 5 expressed as number of mice died to the total treated at dose 22 mg/kg in exp7; 0/6; assay type: ADME, organism-based; parameters: dose 22 mg/kg; details: in vivo
Mus musculus [16] = assay: Mortality by day 5 expressed as number of mice died to the total treated at dose 33 mg/kg in exp5; 0/6; assay type: ADME, organism-based; parameters: dose 33 mg/kg; details: in vivo
Mus musculus [17] = assay: Mortality by day 5 expressed as number of mice died to the total treated at dose 33 mg/kg in exp7; 0/6; assay type: ADME, organism-based; parameters: dose 33 mg/kg; details: in vivo
Mus musculus [18] = assay: Median survival time of the untreated control groups, in which there are no 30-day survivors at dose 22 mg/kg in exp5; assay type: functional
Mus musculus [19] = assay: Mortality by day 5 expressed as number of mice died to the total treated at dose 50 mg/kg in exp4; 0/6; assay type: ADME, organism-based; parameters: dose 50 mg/kg; details: in vivo
Mus musculus [20] = assay: Median survival time of the treated control groups, in which there are no 30-day survivors at dose 33 mg/kg in exp3; assay type: functional
Mus musculus [21] = assay: Median survival time of the treated control groups, in which there are no 30-day survivors at dose 33 mg/kg in exp7; assay type: functional
Mus musculus [22] = assay: Median survival time of the treated control groups, in which there are no 30-day survivors at dose 50 mg/kg in exp2; assay type: functional
Mus musculus [23] = assay: Median survival time of the untreated control groups, in which there are no 30-day survivors at dose 50 mg/kg in exp4; assay type: functional
Mus musculus [24] = assay: Median survival time of the untreated control groups, in which there are no 30-day survivors at dose 50 mg/kg in exp6; assay type: functional
Mus musculus [25] = assay: Median survival time of the untreated control groups, in which there are no 30-day survivors at dose 22 mg/kg in exp6; assay type: functional
Mus musculus [26] = assay: Median survival time of the untreated control groups, in which there are no 30-day survivors at dose 33 mg/kg in exp5; assay type: functional
Mus musculus [27] = assay: Median survival time of the untreated control groups, in which there are no 30-day survivors at dose 33 mg/kg in exp7; assay type: functional
Mus musculus [28] = assay: Median survival time of the treated control groups, in which there are no 30-day survivors at dose 50 mg/kg in exp5; assay type: functional
Mus musculus [29] = assay: Median survival time of the treated control groups, in which there are no 30-day survivors at dose 50 mg/kg in exp8; assay type: functional
Mus musculus [30] = assay: Median survival time of the treated control groups, in which there are no 30-day survivors at dose 75 mg/kg in exp2; assay type: functional
Mus musculus [31] = assay: Median survival time of the untreated control groups, in which there are no 30-day survivors at dose 100 mg/kg in exp1; assay type: functional
Mus musculus [32] = assay: Median survival time of the untreated control groups, in which there are no 30-day survivors at dose 200 mg/kg in exp1; assay type: functional
Mus musculus [33] = assay: Median survival time of the untreated control groups, in which there are no 30-day survivors at dose 200 mg/kg in exp8; assay type: functional
[34] = Ratio of median survival times for non-survivors at dose 50 mg/kg in exp2; assay type: functional
Summary of the method: (§2)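 Mice were inoculated ip with 10^6 P388 leukemia cells on day 0. Groups of six (occasionally five) were dosed ip qd on days 1–5 with fresh suspensions; 30 mice served as untreated controls. Deaths were recorded daily up to day 60. T/C% compares the median survival of treated non-survivors (<60 days) with the control median. Medians used grouped data when there were no 30-day survivors, otherwise ungrouped data. t = toxic.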

[35] = Ratio of number of 30-day survivors to the total treated mice at dose 50 mg/kg in exp1; 4/6; assay type: functional
[36] = Ratio of number of 60-day survivors to the total treated mice at dose 50 mg/kg in exp2; 0/5; assay type: functional
[37] = Ratio of number of 60-day survivors to the total treated mice at dose 50 mg/kg in exp6; […]; assay type: functional
[38] = Ratio of median survival times for non-survivors at dose 100 mg/kg in exp2; assay type: functional; summary of the method: as §2
[39] = Ratio of median survival times for non-survivors at dose 100 mg/kg in exp8*-toxic; assay type: functional; summary of the method: as §2
[40] = Ratio of median survival times for non-survivors at dose 100 mg/kg in exp1; assay type: functional; parameters: unit: %; summary of the method: as §2
[41] = Ratio of median survival times for non-survivors at dose 22 mg/kg in exp3; assay type: functional; summary of the method: as §2
[42] = Ratio of median survival times for non-survivors at dose 22 mg/kg in exp5; assay type: functional
[43] = Ratio of median survival times for non-survivors at dose 33 mg/kg in exp5; assay type: functional
[44] = Ratio of median survival times for non-survivors at dose 33 mg/kg in exp6; assay type: functional
[45] = Ratio of median survival times for non-survivors at dose 33 mg/kg in exp7; assay type: functional

CS(=O)(=O)CS(=O)(=O)OCCCl
Change in weight (Mus musculus [1]): -3.1
Change in weight (Mus musculus [2]): -4.2
Change in weight (Mus musculus [3]): -4.1
Change in weight (Mus musculus [4]): -6
Change in weight (Mus musculus [5]): -1.5
Change in weight (Mus musculus [6]): -3.4
Change in weight (Mus musculus [7]): -2.2
T-C (Mus musculus [8]): -3.4 g
Median survival time (Mus musculus [9]): 16
Median survival time (Mus musculus [10]): 19.4
Median survival time (Mus musculus [11]): 20.8
Median survival time (Mus musculus [12]): 17
Mortality (Mus musculus [13]): 0
Mortality (Mus musculus [14]): 0
Mortality (Mus musculus [15]): 0
Mortality (Mus musculus [16]): 0
Mortality (Mus musculus [17]): 0
Median survival time (Mus musculus [18]): 12
Mortality (Mus musculus [19]): 0
Median survival time (Mus musculus [20]): 22
Median survival time (Mus musculus [21]): 22.3
Median survival time (Mus musculus [22]): 27
Median survival time (Mus musculus [23]): 10.5
Median survival time (Mus musculus [24]): 13
Median survival time (Mus musculus [25]): 13
Median survival time (Mus musculus [26]): 12
Median survival time (Mus musculus [27]): 10.7
Median survival time (Mus musculus [28]): 27
Median survival time (Mus musculus [29]): 30
Median survival time (Mus musculus [30]): 17.5
Median survival time (Mus musculus [31]): 11.2
Median survival time (Mus musculus [32]): 11.2 days
Median survival time (Mus musculus [33]): 11
Ratio [34]: 241
Ratio [35]: 4
Ratio [36]: 0
Ratio [37]: 2
Ratio [38]: 200
Ratio [39]: 55
Ratio [40]: 151
Ratio [41]: 166
Ratio [42]: 161
Ratio [43]: 214
Ratio [44]: 179
Ratio [45]: 179
